Test results: ChEMBL document CHEMBL2150880, “Discovery and characterization of small molecule inhibitors of the BET family bromodomains” (J Med Chem, 2011)
Calls of active or inactive are those of the source. The rule behind the calls is not given here.

Experiments:
HepG2 [1] = experiment: Induction of human ApoA1 gene expression in stably transfected human HepG2 cells coexpressing luciferase reporter gene after 18 hrs by luminescence assay; format: functional, cell-based
HepG2 [2] = experiment: Induction of human LDL-R gene expression in stably transfected human HepG2 cells coexpressing luciferase reporter gene at 0.001 to 10 uM after 18 hrs by luminescence assay; format: functional, cell-based
Summary of the method: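 Selectivity counter-screen run in parallel under the same conditions as the ApoA1 reporter: HepG2 cells stably carrying an LDL-receptor promoter–luciferase reporter, 18 h with or without compound in 0.5% DMSO, then Bright Glo luminescence read after 10 min.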

HepG2 [3] = experiment: Induction of human ApoA1 protein synthesis in human HepG2 cells assessed as neosynthesised radiolabeled protein secretion after 6 hrs by SDS PAGE analysis in presence of [35S]methionine; format: functional, cell-based
Summary of the method: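 Confluent HepG2 cells were exposed to compound for 48 h in BME with 1% FCS. Compound was re-added in Met/Cys-depleted RPMI-1640 containing 35S-methionine for 6 h at 37 °C. Secreted labelled proteins were separated on 5–12% SDS-PAGE, and ApoA1 was quantified by phosphorimaging.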

HepG2 [4] = experiment: Induction of human ApoA1 gene expression in stably transfected human HepG2 cells coexpressing luciferase reporter gene at 0.001 to 10 uM after 18 hrs by luminescence assay; format: functional, cell-based
Summary of the method: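 HepG2 cells stably carrying an ApoA1 promoter–luciferase reporter were incubated 18 h with or without freshly diluted compound in 0.5% DMSO. Bright Glo reagent was then added, and luminescence was read after 10 min with substrate.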

HepG2 [5] = experiment: Induction of human ApoA1 gene expression in stably transfected human HepG2 cells coexpressing luciferase reporter gene at 1 uM after 18 hrs by luminescence assay relative to control; format: functional
CREB-binding protein = CREB-binding protein (Homo sapiens, UniProt Q92793); experiment: Binding affinity to CREBBP by isothermal titration calorimetric analysis
CREB-binding protein, sequence (Q92793 whole entry, the tested form may be a part): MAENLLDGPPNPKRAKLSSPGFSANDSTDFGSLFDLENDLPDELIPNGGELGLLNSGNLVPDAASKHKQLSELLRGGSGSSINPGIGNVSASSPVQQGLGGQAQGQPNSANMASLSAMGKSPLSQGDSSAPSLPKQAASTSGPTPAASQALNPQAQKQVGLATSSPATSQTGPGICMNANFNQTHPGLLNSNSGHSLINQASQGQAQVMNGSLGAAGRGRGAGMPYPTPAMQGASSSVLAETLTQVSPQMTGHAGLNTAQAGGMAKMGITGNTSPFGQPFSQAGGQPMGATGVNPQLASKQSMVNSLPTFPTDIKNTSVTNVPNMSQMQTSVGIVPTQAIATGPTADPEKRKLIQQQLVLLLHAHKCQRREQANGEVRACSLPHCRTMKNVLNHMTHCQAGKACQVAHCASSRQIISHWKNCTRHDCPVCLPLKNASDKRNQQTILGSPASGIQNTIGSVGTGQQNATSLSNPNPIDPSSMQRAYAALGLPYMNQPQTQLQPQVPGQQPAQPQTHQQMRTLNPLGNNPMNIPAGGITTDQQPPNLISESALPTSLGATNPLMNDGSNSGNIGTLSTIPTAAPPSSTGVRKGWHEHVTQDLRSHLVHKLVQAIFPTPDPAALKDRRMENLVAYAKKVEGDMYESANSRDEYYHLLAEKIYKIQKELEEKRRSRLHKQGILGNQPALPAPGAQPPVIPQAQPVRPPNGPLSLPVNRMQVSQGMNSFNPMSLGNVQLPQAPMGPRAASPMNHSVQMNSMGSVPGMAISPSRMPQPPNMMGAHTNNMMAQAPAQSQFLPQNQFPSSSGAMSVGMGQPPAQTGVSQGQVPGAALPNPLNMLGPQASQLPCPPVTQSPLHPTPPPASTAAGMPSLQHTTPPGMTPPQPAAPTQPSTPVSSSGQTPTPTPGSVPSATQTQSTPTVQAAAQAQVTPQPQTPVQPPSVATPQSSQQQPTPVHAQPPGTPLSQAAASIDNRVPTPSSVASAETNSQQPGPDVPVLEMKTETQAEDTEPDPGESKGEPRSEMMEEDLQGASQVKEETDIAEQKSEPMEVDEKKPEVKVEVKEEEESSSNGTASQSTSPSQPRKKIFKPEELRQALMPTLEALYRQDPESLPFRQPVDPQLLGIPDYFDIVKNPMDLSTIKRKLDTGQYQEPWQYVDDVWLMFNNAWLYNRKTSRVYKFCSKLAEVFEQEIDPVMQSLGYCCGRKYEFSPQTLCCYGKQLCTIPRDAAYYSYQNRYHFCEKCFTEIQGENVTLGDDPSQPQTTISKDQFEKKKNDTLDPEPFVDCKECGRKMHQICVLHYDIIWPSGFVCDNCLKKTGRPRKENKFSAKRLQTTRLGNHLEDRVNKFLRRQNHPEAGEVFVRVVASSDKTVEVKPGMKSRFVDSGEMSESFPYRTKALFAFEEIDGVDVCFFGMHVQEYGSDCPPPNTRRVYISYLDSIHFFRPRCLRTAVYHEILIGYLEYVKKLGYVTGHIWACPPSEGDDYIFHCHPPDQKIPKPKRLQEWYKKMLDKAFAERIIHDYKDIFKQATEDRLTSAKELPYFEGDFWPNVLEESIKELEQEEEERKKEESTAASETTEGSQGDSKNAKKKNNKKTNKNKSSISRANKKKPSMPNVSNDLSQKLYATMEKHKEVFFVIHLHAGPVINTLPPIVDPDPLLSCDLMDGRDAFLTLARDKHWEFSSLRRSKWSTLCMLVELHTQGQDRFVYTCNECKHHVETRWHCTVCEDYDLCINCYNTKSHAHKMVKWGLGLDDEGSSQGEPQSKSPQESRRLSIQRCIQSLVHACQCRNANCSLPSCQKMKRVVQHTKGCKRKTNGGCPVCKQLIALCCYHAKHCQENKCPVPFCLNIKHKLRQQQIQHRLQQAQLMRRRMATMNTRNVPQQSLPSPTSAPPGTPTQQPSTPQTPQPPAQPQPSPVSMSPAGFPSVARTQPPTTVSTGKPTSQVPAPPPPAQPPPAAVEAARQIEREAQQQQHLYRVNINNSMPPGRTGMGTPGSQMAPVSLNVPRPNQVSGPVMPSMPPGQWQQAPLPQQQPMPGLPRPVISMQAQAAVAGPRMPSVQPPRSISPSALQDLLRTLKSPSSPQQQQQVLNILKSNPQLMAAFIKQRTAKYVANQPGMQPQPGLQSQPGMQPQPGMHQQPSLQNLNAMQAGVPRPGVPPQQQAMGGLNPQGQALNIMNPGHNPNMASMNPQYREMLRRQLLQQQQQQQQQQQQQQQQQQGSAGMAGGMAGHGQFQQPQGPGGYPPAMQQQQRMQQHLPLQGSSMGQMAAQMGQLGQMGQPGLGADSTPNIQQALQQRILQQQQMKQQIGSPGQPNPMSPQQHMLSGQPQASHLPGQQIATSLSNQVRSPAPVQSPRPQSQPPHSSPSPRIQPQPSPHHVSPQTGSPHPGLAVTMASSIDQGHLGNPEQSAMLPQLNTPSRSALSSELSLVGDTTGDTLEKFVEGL

[6] = target: T1, ATPase family AAA domain-containing protein 2 (Homo sapiens, UniProt Q6PL18); experiment: Binding affinity to ATAD2 by isothermal titration calorimetric analysis
T1 sequence (Q6PL18 whole entry): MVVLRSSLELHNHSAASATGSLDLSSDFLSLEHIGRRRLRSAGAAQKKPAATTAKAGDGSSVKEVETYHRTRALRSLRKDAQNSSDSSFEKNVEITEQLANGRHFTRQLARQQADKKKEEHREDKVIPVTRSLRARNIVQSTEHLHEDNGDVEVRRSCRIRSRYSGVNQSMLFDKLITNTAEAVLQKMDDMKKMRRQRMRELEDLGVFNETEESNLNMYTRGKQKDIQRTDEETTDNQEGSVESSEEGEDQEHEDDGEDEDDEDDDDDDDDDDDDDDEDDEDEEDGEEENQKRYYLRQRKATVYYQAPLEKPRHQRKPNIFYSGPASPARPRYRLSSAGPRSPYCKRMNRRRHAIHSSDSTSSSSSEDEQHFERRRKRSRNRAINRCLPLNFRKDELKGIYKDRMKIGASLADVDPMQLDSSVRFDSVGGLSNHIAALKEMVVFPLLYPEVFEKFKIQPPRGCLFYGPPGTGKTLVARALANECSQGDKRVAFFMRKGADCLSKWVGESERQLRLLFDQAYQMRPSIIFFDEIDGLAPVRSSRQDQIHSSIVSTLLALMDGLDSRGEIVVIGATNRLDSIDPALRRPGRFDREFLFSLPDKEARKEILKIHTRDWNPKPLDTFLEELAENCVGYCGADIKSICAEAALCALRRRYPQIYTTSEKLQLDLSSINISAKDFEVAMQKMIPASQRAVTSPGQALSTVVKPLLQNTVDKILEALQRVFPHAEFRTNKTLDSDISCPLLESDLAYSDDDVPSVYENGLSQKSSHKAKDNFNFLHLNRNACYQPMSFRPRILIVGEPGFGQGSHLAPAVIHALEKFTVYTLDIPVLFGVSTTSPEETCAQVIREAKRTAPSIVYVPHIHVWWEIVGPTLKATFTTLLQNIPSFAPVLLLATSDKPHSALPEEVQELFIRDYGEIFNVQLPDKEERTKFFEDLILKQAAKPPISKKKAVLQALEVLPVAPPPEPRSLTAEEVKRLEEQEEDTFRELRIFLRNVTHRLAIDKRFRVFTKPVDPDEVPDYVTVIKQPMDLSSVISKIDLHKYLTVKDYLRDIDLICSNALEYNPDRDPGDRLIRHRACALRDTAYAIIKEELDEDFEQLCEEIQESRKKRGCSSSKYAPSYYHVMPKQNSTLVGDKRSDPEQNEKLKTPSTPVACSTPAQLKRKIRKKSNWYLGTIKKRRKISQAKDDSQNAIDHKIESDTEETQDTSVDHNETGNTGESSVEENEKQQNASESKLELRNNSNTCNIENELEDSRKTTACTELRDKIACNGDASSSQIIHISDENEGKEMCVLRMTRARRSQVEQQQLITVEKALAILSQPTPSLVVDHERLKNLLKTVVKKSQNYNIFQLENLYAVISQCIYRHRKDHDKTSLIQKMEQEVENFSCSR

HepG2 [7] = experiment: Induction of human ApoA1 gene expression in stably transfected human HepG2 cells coexpressing luciferase reporter gene after 18 hrs by luminescence assay relative to control; format: functional

`CCNC(=O)C[C@@H]1N=C(c2ccc(Cl)cc2)c2cc(OC)ccc2-n2c(C)nnc21` was tested, and the Activity (HepG2 [1]) was “Dose-dependent effect”, the Activity (HepG2 [2]) was “inactive” and the Activity (HepG2 [3]) was “Active”.

In the case of `CCNC(=O)C[C@H]1N=C(c2ccc(Cl)cc2)c2cc(OC)ccc2-n2c(C)nnc21`, the Activity (HepG2 [2]) is reported as “inactive” and the Activity (HepG2 [4]) is reported as “inactive”.

In the case of `Cc1nnc2n1-c1ccccc1C(c1ccccc1)=NC2NC(=O)OCc1ccccc1` (configuration not stated), the Activity (HepG2 [1]) is reported as “Dose-dependent effect”, the EC50 (HepG2 [1]; HepG2, 18 h) is reported as 0.44 µM and the Activity (HepG2 [2]) is reported as “inactive”. For the same compound, the “fold change (FC)” value (HepG2 [5]) was 3, the Kd (CREB-binding protein) was > 50 µM and the Kd [6] was > 50 µM. For the same compound, the “fold change (FC)” value (HepG2 [7]) was 4.5.
